Results on two compounds are retold here after ChEMBL document CHEMBL1148725, “2,2,2-Trichloro-N-({2-[2-(dimethylamino)ethyl]-1,3-dioxo-2,3-dihydro-1H-benzo[de]isoquinolin- 5-yl}carbamoyl)acetamide (UNBS3157), a novel nonhematotoxic naphthalimide derivative with potent antitumor activity” (J Med Chem, 2007).

Molecules are shown by their SMILES. Calls of active or inactive are those of the source. The rule behind the calls is not given here.

Assay [1] concerns A549. Put plainly: Antitumor activity against human A549 cells xenografted in mouse at 10 mg/kg, iv. It is filed as functional, organism-based. More on the design: dose 10 mg/kg. Put shortly: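 Human A549 NSCLC cells grafted orthotopically into the lungs of immunocompromised mice. Compound given i.v. at 10 mg/kg. Survival gain assessed by survival curve analysis.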
For assay [2], the target named is T1, DNA topoisomerase 1 (Homo sapiens) (UniProt P11387).
T1 sequence (whole entry): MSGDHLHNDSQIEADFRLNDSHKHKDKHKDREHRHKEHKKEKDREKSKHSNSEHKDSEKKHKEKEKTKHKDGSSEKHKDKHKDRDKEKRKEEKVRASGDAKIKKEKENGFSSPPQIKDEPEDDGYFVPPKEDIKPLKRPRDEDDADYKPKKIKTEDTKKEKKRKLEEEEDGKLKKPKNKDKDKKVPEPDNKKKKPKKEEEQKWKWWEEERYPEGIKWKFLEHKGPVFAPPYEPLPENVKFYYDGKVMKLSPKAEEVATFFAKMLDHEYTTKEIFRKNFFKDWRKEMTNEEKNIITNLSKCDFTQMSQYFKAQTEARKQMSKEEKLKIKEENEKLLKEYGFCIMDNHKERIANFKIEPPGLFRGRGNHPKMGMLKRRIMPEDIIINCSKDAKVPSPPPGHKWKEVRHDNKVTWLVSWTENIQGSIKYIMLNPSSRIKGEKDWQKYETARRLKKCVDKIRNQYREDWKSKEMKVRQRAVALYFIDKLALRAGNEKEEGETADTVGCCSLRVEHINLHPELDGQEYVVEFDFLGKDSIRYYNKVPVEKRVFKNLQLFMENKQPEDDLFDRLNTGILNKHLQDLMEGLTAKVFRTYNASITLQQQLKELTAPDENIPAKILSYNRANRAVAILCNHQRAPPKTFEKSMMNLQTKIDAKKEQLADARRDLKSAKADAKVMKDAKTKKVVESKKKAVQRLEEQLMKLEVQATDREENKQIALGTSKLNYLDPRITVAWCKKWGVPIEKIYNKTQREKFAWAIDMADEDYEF
The assay can be described thus: Inhibition of human topoisomerase 1 by DNA unwinding test. Put shortly: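 DNA unwinding assay: relaxed pBR322 plasmid converted to supercoiled form in presence of topoisomerase I; compounds at final 4–32 µM (one up to 15–55 µM); ethidium bromide-stained agarose gels; UC50 taken as concentration shifting relaxed band to midpoint between supercoiled and relaxed states.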

The target in assay [3] is DNA topoisomerase 2-alpha (Homo sapiens) (UniProt P11388). Put plainly: Inhibition of human topoisomerase 2-mediated kinetoplast DNA […] at 50 uM. An outline of the steps:
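Topoisomerase II strand-passage activity by kDNA decatenation; compounds at 50 µM; catenated networks stay in wells, decatenated kDNA enters ethidium bromide-stained agarose gel; no-enzyme and no-drug reactions as controls.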

Assay [4] deals with MCF7. The assay can be described thus: Induction of apoptosis in human MCF7 cells assessed as p53 activation. It is filed as functional, cell-based. An outline of the steps: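 MCF-7 cells treated and p53 activation assessed by immunoblotting, with tubulin as loading control. Adriamycin (2.5 µM, 24 h) served as positive control.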
Assay [5] is filed under the species Homo sapiens. The assay can be described thus: Inhibition of human topoisomerase 2 at 50 uM by plasmid linearization assay.
Assay [6] deals with MDA-MB-231. Put plainly: Antitumor activity against human MDA-MB-231 cells xenografted in immunocompromised mouse at 10 mg/kg, iv. For orientation: A xenograft is tissue or cells of one species grown in another, often human tumour cells in immunodeficient mice.
Assay [7] has as its system PC-3. Put plainly: Induction of senescence in human PC3 cells. It is filed as functional, cell-based. An outline of the steps: (§1)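 SA-β-galactosidase staining of PC-3 and DU-145 prostate cancer cells after 72 h at 10 µM; adriamycin 20 nM as positive control; expressed as percentage of positively stained cells.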
In assay [8] the test system is DU-145. Put plainly: Induction of senescence in human DU145 cells. It is filed as functional, cell-based. Put shortly: as §1

Chain of DNA topoisomerase 2-alpha (Homo sapiens) (P11388 whole entry): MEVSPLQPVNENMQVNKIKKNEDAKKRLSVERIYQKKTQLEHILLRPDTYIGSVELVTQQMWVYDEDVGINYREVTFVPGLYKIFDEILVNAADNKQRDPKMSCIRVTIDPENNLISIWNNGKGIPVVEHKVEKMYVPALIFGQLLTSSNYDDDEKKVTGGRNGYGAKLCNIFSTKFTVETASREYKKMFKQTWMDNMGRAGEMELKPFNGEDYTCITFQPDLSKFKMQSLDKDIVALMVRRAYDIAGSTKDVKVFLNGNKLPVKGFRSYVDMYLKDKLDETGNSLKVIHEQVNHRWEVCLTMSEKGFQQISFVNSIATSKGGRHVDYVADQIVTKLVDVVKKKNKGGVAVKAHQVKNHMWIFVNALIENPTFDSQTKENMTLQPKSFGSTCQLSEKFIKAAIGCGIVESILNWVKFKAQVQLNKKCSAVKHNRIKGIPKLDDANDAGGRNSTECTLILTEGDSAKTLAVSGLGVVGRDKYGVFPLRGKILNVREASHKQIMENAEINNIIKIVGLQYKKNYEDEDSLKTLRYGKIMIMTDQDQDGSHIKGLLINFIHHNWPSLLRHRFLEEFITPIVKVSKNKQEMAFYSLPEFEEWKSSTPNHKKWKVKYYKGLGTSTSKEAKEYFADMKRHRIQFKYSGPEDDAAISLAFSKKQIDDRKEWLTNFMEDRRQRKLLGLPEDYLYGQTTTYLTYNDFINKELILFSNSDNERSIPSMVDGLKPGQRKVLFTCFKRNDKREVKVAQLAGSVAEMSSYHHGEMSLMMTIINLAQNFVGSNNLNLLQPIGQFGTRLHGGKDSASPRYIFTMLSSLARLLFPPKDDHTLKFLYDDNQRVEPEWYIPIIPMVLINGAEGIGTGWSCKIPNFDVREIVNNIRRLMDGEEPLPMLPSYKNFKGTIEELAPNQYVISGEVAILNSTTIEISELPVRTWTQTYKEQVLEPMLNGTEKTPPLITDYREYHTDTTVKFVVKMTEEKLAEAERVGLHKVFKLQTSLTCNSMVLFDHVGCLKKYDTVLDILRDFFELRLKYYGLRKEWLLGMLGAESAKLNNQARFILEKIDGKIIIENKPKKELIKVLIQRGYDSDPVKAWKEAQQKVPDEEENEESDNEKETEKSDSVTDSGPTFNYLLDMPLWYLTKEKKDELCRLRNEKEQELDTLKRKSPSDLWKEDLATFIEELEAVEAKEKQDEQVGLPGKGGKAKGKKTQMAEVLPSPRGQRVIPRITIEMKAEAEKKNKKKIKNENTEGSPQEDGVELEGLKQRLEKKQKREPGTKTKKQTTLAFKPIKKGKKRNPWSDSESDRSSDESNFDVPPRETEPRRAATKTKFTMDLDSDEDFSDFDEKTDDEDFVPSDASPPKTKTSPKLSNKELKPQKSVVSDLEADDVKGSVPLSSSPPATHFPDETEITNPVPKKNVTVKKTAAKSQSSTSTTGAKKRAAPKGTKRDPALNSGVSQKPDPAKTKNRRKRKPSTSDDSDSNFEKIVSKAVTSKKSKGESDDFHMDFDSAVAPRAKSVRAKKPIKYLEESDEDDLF

Consider `CN(C)CCN1C(=O)c2cccc3cc(N)cc(c23)C1=O`, for which, in assay [1], the result was inactive. Moreover, in assay [2], the UC50 turned out to be 8 µM. Also, the result in assay [3], in assay [4], in assay [5] and in assay [6] was Active.
In the case of `COc1cccc2c1C(=O)c1c(O)c3c(c(O)c1C2=O)C[C@@](O)(C(=O)CO)C[C@@H]3O[C@H]1C[C@H](N)[C@H](O)[C@H](C)O1`, the result in assay [7] was inactive. Moreover, in assay [8], the outcome was Active.
